High-throughput results deposited in PubChem by Johns Hopkins Ion Channel Center.
Sampled rows, rich in hits. Any-hit rate of the full collection: about 3.7%.
KCNK3 block: human KCNK3 channel inhibition, primary screen; CHO-KCNK3 thallium flux, FluxOR fluorescence; active compounds read low; B-score at 10 µM; 0.84% of 340,000 active; AID 602410;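 active = B-score under library mean minus 4 SD, starting fluorescence ratio at most library mean plus 5 SD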;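 also: more negative B-score means stronger inhibition of thallium flux through KCNK3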
KCNQ1 pot: human KCNQ1 channel potentiation or activation. P51787. CHO-K1 KCNQ1, thallium flux FluxOR fluorescence; active compounds read high. B-score at 10 µM. 0.35% of 310,000 active;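 active = fluorescence ratio B-score, a plate-corrected score, at least three library SD, with initial intensity B-score within 5 SD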
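assay system = CHO-K1 cells stably expressing KCNQ1 | medium = assay buffer, equal DMSO in all wells | timing = 37 °C overnight plating, 90-min dark dye load, 20-min compound pretreatment | measured by = kinetic FluxOR thallium fluorescence, 10-s 1-Hz baseline, 110-s post-stimulus read | measure = fluorescence change relative to baseline, converted to B score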
hERG protect: compounds protecting human hERG from proarrhythmic drug block | Q12809 | activation (rescue from dofetilide block), less the hit threshold, % at 10 µM | AID 1511 | 0.51% of 310,000 active | CHO-hERG, FluxOR thallium flux, dofetilide IC70 present;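 active = activation above the mean of controls blocked by dofetilide plus 5 SD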;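 also: thallium influx through hERG after potassium depolarization seen as dye fluorescence rise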
KCNQ1 inh: blocks the human KCNQ1 potassium channel; P51787; CHO-K1 KCNQ1, FluxOR thallium flux fluorescence; active compounds read high; B-score at 10 µM; 1.3% of 310,000 active; AID 2642;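 active = compounds whose thallium flux B-score, printed positive for inhibition, exceeds three library SD while starting fluorescence stays within three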;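 also: channel opened by potassium depolarization with thallium stimulus after 20 min compound exposure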
Kir21 inh: blocks the mouse Kir2.1 inward-rectifier potassium channel; 0.85% of 310,000 active; B-score at 10 µM; HEK293-Kir2.1, FluxOR thallium flux fluorescence; active compounds read low; AID 1672; P35561;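 active = fluorescence ratio B-score at or below minus 3 SD of library scores, with starting-brightness B-score within 2 SD, cut at about -4.2 in these data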;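 also: channel flux triggered by added potassium and thallium sulfate stimulus; B-score of peak minus minimum fluorescence over baseline after thallium stimulus; more negative B-score means stronger Kir2.1 block with less thallium influx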
Target sequence (P35561 whole entry, looked up): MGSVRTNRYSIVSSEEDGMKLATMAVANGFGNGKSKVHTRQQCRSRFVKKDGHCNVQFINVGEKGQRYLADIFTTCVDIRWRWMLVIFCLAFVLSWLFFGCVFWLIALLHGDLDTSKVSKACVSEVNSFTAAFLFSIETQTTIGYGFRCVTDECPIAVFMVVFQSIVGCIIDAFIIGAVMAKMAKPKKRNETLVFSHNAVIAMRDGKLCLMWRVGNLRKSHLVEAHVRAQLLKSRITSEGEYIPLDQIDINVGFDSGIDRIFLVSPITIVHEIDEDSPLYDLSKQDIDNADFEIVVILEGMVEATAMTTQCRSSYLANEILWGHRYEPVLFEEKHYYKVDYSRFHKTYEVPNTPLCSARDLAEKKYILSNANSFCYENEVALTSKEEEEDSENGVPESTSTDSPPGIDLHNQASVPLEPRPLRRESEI
KCNK9 block: inhibitors of human KCNK9 two-pore domain potassium channel; Q9NPC2; HEK293 KCNK9, FluxOR thallium flux fluorescence; active compounds read low; B-score at 10 µM; 1.2% of 310,000 active; AID 488922;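 active = ratio B-score over 3 SD below the library mean, with starting fluorescence within 5 SD of its mean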;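 also: negative B-score means less thallium flux so channel inhibition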
KCNK9 block conf: confirmation of human KCNK9 potassium channel inhibitors; shares compounds with KCNK9 block; HEK293 KCNK9 cells, FluxOR thallium flux fluorescence; inhibition, % at 10 µM; 43% of 4,900 active; AID 492992;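 active = thallium signal inhibited by more than 5 SD of the compound-free buffer control wells, on both duplicate plates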;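 also: 0% = assay buffer control wells without compound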
Kir21 sel: tests whether KCNK9 modulators also affect mouse Kir2.1. AID 492993. 4% of 4,900 active. shares compounds with KCNK9 block. inhibition, % at 10 µM. Kir2.1 cells, FluxOR thallium flux fluorescence;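 active = thallium signal drop more than 5 SD beyond the mean of the no-compound control wells, seen in both duplicate plates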;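 also: signal is fluorescence rise after thallium addition divided by baseline fluorescence; plate controls were assay buffer only for no effect and full block by chlorpromazine control for full effect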
KCNK9 uninduced: second counter-screen for KCNK9 modulators: effect in non-induced cells; non-induced KCNK9-HEK293, FluxOR thallium flux; AID 492997; shares compounds with KCNK9 block; inhibition, % at 10 µM; 40% of 4,900 active;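 active = thallium signal drop beyond 5 SD of the untreated control mean, on both duplicate plates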;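 also: plate controls were buffer only IC0 wells for no effect and SID17386958 at its maximal inhibitory level for full effect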
An asterisk follows results filed as active; i = inactive; x = not tested or not shown.

SMILES	KCNK3 block	KCNQ1 pot	hERG protect	KCNQ1 inh	Kir21 inh	KCNK9 block	KCNK9 block conf	Kir21 sel	KCNK9 uninduced
COc1ccc(C2=NS(=O)(=O)N(C)C(C(=O)Nc3ccc4c(c3)OCO4)=C2)cc1	i	x	x	x	x	x	x	x	x
C(#Cc1ccccc1)CN1CCCCC1	i	i	-6	i	0.46	i	x	x	x
COc1cccc(CNC(=O)C23CN(Cc4ccccc4)CC2C(c2ccc([N+](=O)[O-])cc2)=NO3)c1 (stereo not drawn)	i	i	-5	i	2.1	i	i	i	i
CC/C(=N/Nc1ccccc1Cl)c1cnnc(-c2ccccc2)n1	i	i	-17	i	-0.4	-13*	i	i	38%*
Cc1ccc(SCCNC(=O)c2ccc([N+](=O)[O-])c(C)c2)cc1	i	i	-7	i	-2	i	i	i	i
Cc1cccc(C2NC(c3cccc(C)c3)C([N+](=O)[O-])C(C)(C)C2[N+](=O)[O-])c1 (stereo not drawn)	i	i	-1	i	0.65	i	i	i	i
COc1cc(-c2nc(-c3ccccc3)c(-c3cc([N+](=O)[O-])ccc3C)[nH]2)cc(OC)c1OC	-11*	i	-7	9*	-0.67	-14*	60%*	i	24%*
CCCC(C)C(=O)Nc1ccccc1C(=O)OCC (stereo not drawn)	i	i	-2	i	0.01	i	x	x	x
CCN(CC)S(=O)(=O)c1cc(C(=O)N2CCc3ccccc32)ccc1Cl	i	i	-13	i	-0.78	i	i	i	i
CCCn1c(N)c(N(CCOC)C(=O)c2cc(C)cc(C)c2)c(=O)[nH]c1=O	i	i	-3	i	0.82	i	x	x	x
Cc1ccc(CN2CCN(/N=C\C(Br)=C\c3ccccc3)CC2)cc1	i	i	-1	i	-0.06	i	i	i	i
CC(C)CN(CCOc1cccc(N2C(=O)C3=C(CCCC3)C2=O)c1)CC(C)C	i	i	-9	i	0.31	i	i	i	i
O=C(c1ccc(Cl)cc1)C1CCCN(C(=O)/C=C/c2ccccn2)C1 (stereo not drawn)	i	i	-9	i	0.43	i	i	i	i
Clc1cccc(N2CCN(Cc3ccc(Br)o3)CC2)c1	i	i	-9	i	0.63	i	x	x	x
c1ccc(C(c2ccccc2)N2CCN(Cc3nnnn3C3CCCC3)CC2)cc1	i	i	-11	i	-1.4	-9*	41%*	i	i
CCN(Cc1ccccc1)C(=O)COc1cc(=O)n(CC)c2ccccc12	i	i	-8	i	1	i	i	i	i
CC1/C(=C\c2ccc(Cl)cc2)C(=O)C2CC1C2(C)C (stereo not drawn)	i	i	-5	i	2.5	i	i	i	i
CC1=CC(C)C2(COC(=O)Nc3ccccc3)COC(C)C1C2C (stereo not drawn)	i	i	-13	i	-1.7	i	i	i	i
S=c1[nH]nc(COc2ccccc2)n1/N=C/c1ccc(Cl)cc1	i	i	-2	i	-0.92	i	x	x	x
O=C(COc1ccccc1)N(Cc1cccc(F)c1)C1CCS(=O)(=O)C1 (stereo not drawn)	i	i	-6	i	0.36	i	x	x	x
COc1cc(-c2nnc(COc3ccc4ccccc4c3)o2)cc(OC)c1OC	i	i	-10	i	0.31	i	i	i	i
O=C(O)/C=C\C(=O)Nc1ccc(N2CCN(c3ccc(Cl)c(Cl)c3)CC2)cc1	i	i	-9	i	2.1	i	i	i	i
O=C(CN(C(=O)CCC(=O)Nc1nccs1)c1ccccc1F)NCCc1ccccc1	i	i	-5	i	0.17	i	x	x	x
CCOc1ccccc1N1CCN(C(=S)Nc2ccc(S(=O)(=O)Nc3ncccn3)cc2)CC1	i	i	-9	i	-0.15	i	x	x	x
